Tests used:
A549 = assay: Cytotoxicity against human A549 cells assessed as reduction in cell viability after 48 hrs by MTS assay; assay type: functional, cell-based; conditions: A549, 48 h
In short: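 Cells (5 × 10^3 per well) were plated 12 h before treatment, then exposed continuously to compound for 48 h. MTS was added, with 1–4 h incubation at 37 °C and OD read at 490 nm. IC50 is the concentration cutting OD by 50% versus untreated cells, taken from dose–response curves. Values are the mean of three independent determinations.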

[1] = Cell cycle arrest in human SMMC-7221 cells assessed as accumulation at sub-G1 phase at 1 uM after 24 hrs by propidium iodide/RNase A staining based FACSCalibur flow cytometry analysis (reference value: 4.03 +/- 0.47 %); assay type: functional
[2] = Cell cycle arrest in human SMMC-7221 cells assessed as accumulation at G2/M phase at 1 uM after 24 hrs by propidium iodide/RNase A staining based FACSCalibur flow cytometry analysis (reference value: 8.21 +/- 0.38 %); assay type: functional
[3] = Cell cycle arrest in human SMMC-7221 cells assessed as accumulation at sub-G1 phase at 2 uM after 24 hrs by propidium iodide/RNase A staining based FACSCalibur flow cytometry analysis (reference value: 4.03 +/- 0.47 %); assay type: functional
[4] = Induction of apoptosis in human SMMC-7221 cells assessed as early apoptotic cells at 0.5 uM after 48 hrs by AnnexinV-FITC/propidium iodide staining based FACSCalibur flow cytometry analysis (reference value: 0.106 %); assay type: functional
[5] = Induction of apoptosis in human SMMC-7221 cells assessed as late apoptotic cells at 0.5 uM after 48 hrs by AnnexinV-FITC/propidium iodide staining based FACSCalibur flow cytometry analysis (reference value: 7.7 %); assay type: functional
[6] = Induction of apoptosis in human SMMC-7221 cells assessed as early apoptotic cells at 1 uM after 48 hrs by AnnexinV-FITC/propidium iodide staining based FACSCalibur flow cytometry analysis (reference value: 0.106 %); assay type: functional
[7] = Induction of apoptosis in human SMMC-7221 cells assessed as necrotic cells at 2 uM after 48 hrs by AnnexinV-FITC/propidium iodide staining based FACSCalibur flow cytometry analysis (reference value: 2.34 %); assay type: functional
[8] = Induction of apoptosis in human SMMC-7221 cells assessed as late apoptotic cells at 8 uM after 48 hrs by AnnexinV-FITC/propidium iodide staining based FACSCalibur flow cytometry analysis (reference value: 7.7 %); assay type: functional

`COc1cccc2c1N(CCCn1c[n+](Cc3ccc(C)cc3)c3cc(C)c(C)cc31)C[C@@H]1Cc3ccc(Br)cc3[C@H]21.[Br-]` gave an IC50 (A549) of 1300 nM, an Activity [1] of 1.32% and an Activity [2] of 7.64%. The Activity [3] was 1.21%, the Activity [4] was 0.314% and the Activity [5] was 8.66%. It also gave an Activity [6] of 0.529%, an Activity [7] of 6.13% and an Activity [8] of 81.4%.

Source: ChEMBL document CHEMBL4373640, “Synthesis and antitumor activity of aza-brazilan derivatives containing imidazolium salt pharmacophores” (Medchemcomm, 2019)
